Activity calls are given as the source filed them. The rule behind the calls is not given here.
What was measured:
[1] = Inhibition of TarO in methicillin-resistant Staphylococcus aureus membranes assessed as reduction in C55-P-P-GlcNAc production using C55-P as substrate in presence of UDP-GlcNAc by LC-MS analysis
[2] = system: Staphylococcus aureus subsp. aureus COL; experiment: Inhibition of methicillin-resistant Staphylococcus aureus COL TarO assessed as compound concentration required for potentiation of imipenem-mediated bacterial growth inhibition by 95% after 20 hrs
How it was run: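 MRSA COL grown with compound in the presence of imipenem at 4 μg/mL. Growth read by OD600. The value is the minimum concentration that inhibits 95% of growth (sMITC95).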

Staphylococcus aureus [3] = experiment: Growth inhibition of methicillin-resistant Staphylococcus aureus COL after 20 hrs
How it was run: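 MRSA COL grown with compound alone, with no antibiotic added. Growth read by OD600. The value is the minimum concentration that inhibits 95% of growth (iMITC95).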

[4] = AUC (0 to infinity) in rat at 1 mg/kg, iv; format: ADME, organism-based; set-up: dose 1 mg/kg, time infinity, route intravenous; conditions: in vivo
[5] = AUC (0 to infinity) in mouse at 2 mg/kg, iv; format: ADME, organism-based; set-up: dose 2 mg/kg, time infinity, route intravenous; conditions: in vivo
[6] = Clearance in rat at 1 mg/kg, iv; format: ADME, organism-based; conditions: in vivo
[7] = Clearance in mouse at 2 mg/kg, iv; format: ADME, organism-based; conditions: in vivo
[8] = Volume of distribution at steady state in rat at 1 mg/kg, iv; format: ADME, organism-based; conditions: in vivo, read-out: Vdss
[9] = Volume of distribution at steady state in mouse at 2 mg/kg, iv; format: ADME, organism-based; conditions: in vivo, read-out: Vdss
[10] = Terminal half life in rat at 1 mg/kg, iv; format: ADME, organism-based; conditions: in vivo, read-out: beta t1/2 (converted)
[11] = Terminal half life in mouse at 2 mg/kg, iv; format: ADME, organism-based; conditions: in vivo, read-out: beta t1/2 (converted)
[12] = AUC (0 to x) in mouse blood at 50 mg/kg, sc; format: ADME, organism-based
[13] = Cmax in mouse blood at 50 mg/kg, sc; format: ADME, organism-based; set-up: dose 50 mg/kg, route subcutaneous
[14] = Tmax in mouse blood at 50 mg/kg, sc; format: ADME, organism-based
[15] = AUC (0 to x) in mouse lung at 50 mg/kg, sc; format: ADME, organism-based
[16] = Cmax in mouse lung at 50 mg/kg, sc; format: ADME, organism-based; set-up: dose 50 mg/kg, route subcutaneous
[17] = Tmax in mouse lung at 50 mg/kg, sc; format: ADME, organism-based
[18] = AUC (0 to x) in mouse liver at 50 mg/kg, sc; format: ADME, organism-based
[19] = Cmax in mouse liver at 50 mg/kg, sc; format: ADME, organism-based; set-up: dose 50 mg/kg, route subcutaneous
[20] = Tmax in mouse liver at 50 mg/kg, sc; format: ADME, organism-based
[21] = AUC (0 to x) in mouse spleen at 50 mg/kg, sc; format: ADME, organism-based
[22] = Cmax in mouse spleen at 50 mg/kg, sc; format: ADME, organism-based; set-up: dose 50 mg/kg, route subcutaneous
[23] = Tmax in mouse spleen at 50 mg/kg, sc; format: ADME, organism-based
[24] = AUC (0 to x) in mouse kidney at 50 mg/kg, sc; format: ADME, organism-based
[25] = Cmax in mouse kidney at 50 mg/kg, sc; format: ADME, organism-based; set-up: dose 50 mg/kg, route subcutaneous
[26] = Tmax in mouse kidney at 50 mg/kg, sc; format: ADME, organism-based
[27] = Ratio of AUC (0 to x) in mouse spleen to AUC (0 to x) in mouse blood at 50 mg/kg, sc; format: ADME, organism-based; conditions: read-out: Ratio AUC
[28] = Ratio of Cmax in mouse spleen to Cmax in mouse blood at 50 mg/kg, sc; format: ADME, organism-based
Staphylococcus aureus [29] = experiment: Antibacterial activity against methicillin-resistant Staphylococcus aureus COL MB 5393 infected in neutropenic balb/c mouse assessed as reduction in bacterial burden in kidney at 12.5 to 50 mg/kg, sc administered three times per day at 2, 5 and 8 hrs post challenge measured 24 hrs post challenge; format: functional, organism-based
Staphylococcus aureus [30] = experiment: (§1) Potentiation of imipenem-induced antibacterial activity against methicillin-resistant Staphylococcus aureus COL MB 5393 infected in sc dosed neutropenic balb/c mouse assessed as reduction in bacterial burden in kidney administered three times per day at 2, 5 and 8 hrs post challenge cotreated with imipenem measured 24 hrs post challenge; format: functional, organism-based
Staphylococcus aureus [31] = experiment: as §1, with “in” for “in sc dosed”, “kidney at 12.5 mg/kg, sc” for “kidney”; format: functional, organism-based
Staphylococcus aureus [32] = experiment: (§2) Potentiation of imipenem-induced antibacterial activity against methicillin-resistant Staphylococcus aureus COL MB 5393 infected in neutropenic balb/c mouse assessed as log reduction in bacterial burden in kidney at 25 mg/kg, sc administered three times per day at 2, 5 and 8 hrs post challenge cotreated with imipenem measured 24 hrs post challenge; format: functional
Staphylococcus aureus [33] = experiment: as §2, with “50” for “25”; format: functional
Mus musculus = experiment: Toxicity in mouse at 50 mg/kg, sc; format: organism-based; conditions: in vivo
[34] = Solubility of the compound in PBS buffer; format: physicochemical
Staphylococcus aureus [35] = experiment: Antibacterial activity against methicillin-resistant Staphylococcus aureus COL MB 5393 infected in balb/c mouse assessed as reduction in bacterial burden in kidney at 5 mg/kg, sc administered 2 to 8 hrs post challenge measured 24 hrs post challenge; format: functional, organism-based

## C[C@H]1[C@@H](c2cccc(C(F)(F)F)c2)OC(=O)N1C(=O)NCc1cncc2ccccc12
[1]
  IC50: 162 nM
[2]
  MITC95: 250 nM
Staphylococcus aureus [3]
  MITC95: > 200 µM
[4]
  AUC(0-inf): 0.42 µM·h
[5]
  AUC(0-inf): 1.26 µM·h
[6]
  clearance: 92.7 to 93 mL/min/kg
[7]
  clearance: 61 to 61.4 mL/min/kg
[8]
  Vd: 6.6 L/kg
[9]
  Vd: 13.1 to 13.5 L/kg
[10]
  half-life: 102 min
[11]
  half-life: 384 min
[12]
  AUC: 9.9 µM·h
[13]
  Cmax: 4.9 µM
[14]
  Tmax: 30 min
[15]
  AUC: 123 µM·h
[16]
  Cmax: 43.7 µM
[17]
  Tmax: 42 min
[18]
  AUC: 322 µM·h
[19]
  Cmax: 101 µM
[20]
  Tmax: 1 h
[21]
  AUC: 75 µM·h
[22]
  Cmax: 29 µM
[23]
  Tmax: 1 h
[24]
  AUC: 336 µM·h
[25]
  Cmax: 95 µM
[26]
  Tmax: 1 h
[27]
  Kp: 6 to 8
[28]
  Kp: 6 to 8
Staphylococcus aureus [29]
  Activity: inactive
Staphylococcus aureus [30]
  Activity: Dose-dependent effect
Staphylococcus aureus [31]
  Activity: inactive
Staphylococcus aureus [32]
  log(activity): 2
Staphylococcus aureus [33]
  log(activity): 2.5
Mus musculus
  Activity: Non-Toxic

## C[C@H]1[C@@H](c2cc(C(F)(F)F)cc(C(F)(F)F)c2)OC(=O)N1C(=O)Cc1cncc2ccccc12
[1]
  IC50: 2500 nM
Staphylococcus aureus [3]
  MITC95: > 200 µM

## C[C@H]1[C@@H](c2cc(C(F)(F)F)cc(C(F)(F)F)c2)OC(=O)N1C(=O)NCc1cncc2cccnc12
[1]
  IC50: 12 nM
[2]
  MITC95: 125 nM
Staphylococcus aureus [3]
  MITC95: > 200 µM

## C[C@H]1[C@@H](c2cc(C(F)(F)F)cc(C(F)(F)F)c2)OC(=O)N1C(=O)Cc1cccc2ccccc12
[1]
  IC50: 125 to 171 nM
[2]
  MITC95: 900 nM
Staphylococcus aureus [3]
  MITC95: > 200 µM
[34]
  solubility: < 1 µM

## C[C@H]1[C@@H](c2cc(C(F)(F)F)cc(C(F)(F)F)c2)OC(=O)N1CCC(=O)N1CCOc2ccccc21
[1]
  IC50: > 200000 nM
[2]
  MITC95: > 200000 nM

## C[C@@H](O)[C@H]1C(=O)N2C(C(=O)O)=C(SCCNC=N)C[C@H]12
Staphylococcus aureus [35]
  Activity: inactive

## C[C@H]1[C@@H](c2cc(C(F)(F)F)cc(C(F)(F)F)c2)OC(=O)N1C(=O)CCc1cccc2ccccc12
[1]
  IC50: 9 nM
[2]
  MITC95: 15 nM
Staphylococcus aureus [3]
  MITC95: > 200 µM

## O=C(NCc1cncc2ccccc12)N1C(=O)O[C@H](c2cccc(C(F)(F)F)c2)[C@@H]1CO
[1]
  IC50: 300 nM
[2]
  MITC95: 650 nM
Staphylococcus aureus [3]
  MITC95: > 200 µM

## COc1cc(C(F)(F)F)cc([C@H]2OC(=O)N(C(=O)NCc3cncc4ccccc34)[C@H]2CO)n1
[1]
  IC50: 80 nM
[2]
  MITC95: 360 nM
Staphylococcus aureus [3]
  MITC95: > 200 µM

## C[C@H]1[C@@H](c2cc(C(F)(F)F)cc(C(F)(F)F)c2)OC(=O)N1CC(=O)Nc1cncc2ccccc12
[1]
  IC50: > 200000 nM
[2]
  MITC95: > 200000 nM

## C[C@H]1[C@@H](c2cc(C(F)(F)F)cc(C(F)(F)F)c2)OC(=O)N1C(=O)CCCc1cccc2ccccc12
[1]
  IC50: 28 nM
[2]
  MITC95: 125 nM
Staphylococcus aureus [3]
  MITC95: > 200 µM

## C[C@H]1[C@@H](c2ccccn2)OC(=O)N1C(=O)NCCc1cccc2ccccc12
[1]
  IC50: 16000 nM
[2]
  MITC95: > 200000 nM

## O=C(O)C[C@H]1[C@@H](c2cc(F)cc(C(F)(F)F)c2)OC(=O)N1C(=O)NCc1cncc2ccccc12
[1]
  IC50: > 200000 nM
[2]
  MITC95: > 200000 nM
Staphylococcus aureus [3]
  MITC95: > 200 µM

From ChEMBL document CHEMBL4049414, “Can We Make Small Molecules Lean? Optimization of a Highly Lipophilic TarO Inhibitor” (J Med Chem, 2017)
